Source: ChEMBL document CHEMBL2086222, “Bioassay-guided isolation of prenylated xanthones and polycyclic acylphloroglucinols from the leaves of Garcinia nujiangensis” (J Nat Prod, 2012)
Active and inactive are the calls of the source. No cut-off for these calls is given here.

Columns and labels:
[1] = tested on: HepG2; test: Cytotoxicity against human HepG2 cells assessed as reduction in cell viability at 5 to 40 uM after 72 hrs by MTT assay; type: functional, cell-based
Outline: (§1)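 Cells in RPMI 1640, DMEM or DMEM/F12 with 10% FBS, 37 °C, 5% CO2. Plated at 5 × 10^3 cells/well and attached overnight. Exposed 72 h to 5, 10, 20 or 40 μM from DMSO stocks diluted in medium. MTT (5 mg/mL stock in PBS) added for 4 h at 37 °C, formazan dissolved in DMSO, A490 read. Untreated cells taken as 100%.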

[2] = tested on: A-375; test: Cytotoxicity against human A375 cells assessed as reduction in cell viability at 5 to 40 uM after 72 hrs by MTT assay; type: functional, cell-based; outline: as §1
[3] = tested on: NCI-H2126; test: Cytotoxicity against human NCI-H2126 cells assessed as reduction in cell viability at 5 to 40 uM after 72 hrs by MTT assay; type: functional, cell-based; outline: as §1
[4] = tested on: SMMC-7721; test: Cytotoxicity against human SMMC7721 cells assessed as reduction in cell viability at 5 to 40 uM after 72 hrs by MTT assay; type: functional, cell-based; outline: as §1
[5] = tested on: PANC-1; test: Cytotoxicity against human PANC1 cells assessed as reduction in cell viability at 5 to 40 uM after 72 hrs by MTT assay; type: functional, cell-based; outline: as §1
[6] = tested on: MCF7; test: Cytotoxicity against human MCF7 cells assessed as reduction in cell viability at 5 to 40 uM after 72 hrs by MTT assay; type: functional, cell-based; outline: as §1
[7] = tested on: A549; test: Cytotoxicity against human A549 cells assessed as reduction in cell viability at 5 to 40 uM after 72 hrs by MTT assay; type: functional, cell-based; outline: as §1
[8] = tested on: AGS; test: Cytotoxicity against human AGS cells assessed as reduction in cell viability at 5 to 40 uM after 72 hrs by MTT assay; type: functional, cell-based; outline: as §1
[9] = tested on: BXPC-3; test: Cytotoxicity against human BxPC3 cells assessed as reduction in cell viability at 5 to 40 uM after 72 hrs by MTT assay; type: functional, cell-based; outline: as §1
[10] = tested on: MDA-MB-231; test: Cytotoxicity against human MDA-MB-231 cells assessed as reduction in cell viability at 5 to 40 uM after 72 hrs by MTT assay; type: functional, cell-based; outline: as §1
[11] = Cytotoxicity against human MIHA cells assessed as reduction in cell viability at 5 to 40 uM after 72 hrs by MTT assay; type: cell-based; outline: as §1
[12] = tested on: U-87MG ATCC; test: Cytotoxicity against human U87 cells assessed as reduction in cell viability at 5 to 40 uM after 72 hrs by MTT assay; type: functional, cell-based; outline: as §1
[13] = tested on: NCI-H2126; test: Cytotoxicity against human NCI-H2126 cells assessed as reduction in cell viability after 72 hrs by MTT assay; type: functional, cell-based; conditions: NCI-H2126, 72 h; outline: as §1
[14] = tested on: A549; test: Cytotoxicity against human A549 cells assessed as reduction in cell viability after 72 hrs by MTT assay; type: functional, cell-based; conditions: A549, 72 h
Outline: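 Human lung line cultured in RPMI 1640, DMEM or DMEM/F12 with 10% FBS at 37 °C, 5% CO2. 5 × 10^3 cells/well plated and left to attach overnight. Compound taken from DMSO stock, diluted in medium, tested at 5, 10, 20 and 40 μM for 72 h. MTT (5 mg/mL stock) added for 4 h at 37 °C. Formazan dissolved in DMSO, absorbance read at 490 nm. Untreated cells set as 100%.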

[15] = tested on: A-375; test: Cytotoxicity against human A375 cells assessed as reduction in cell viability after 72 hrs by MTT assay; type: functional, cell-based; conditions: A-375, 72 h; outline: as §1
[16] = tested on: SMMC-7721; test: Cytotoxicity against human SMMC7721 cells assessed as reduction in cell viability after 72 hrs by MTT assay; type: functional, cell-based; conditions: SMMC-7721, 72 h; outline: as §1
[17] = tested on: PANC-1; test: Cytotoxicity against human PANC1 cells assessed as reduction in cell viability after 72 hrs by MTT assay; type: functional, cell-based; conditions: PANC-1, 72 h; outline: as §1
[18] = tested on: AGS; test: Cytotoxicity against human AGS cells assessed as reduction in cell viability after 72 hrs by MTT assay; type: functional, cell-based; outline: as §1
[19] = tested on: BXPC-3; test: Cytotoxicity against human BxPC3 cells assessed as reduction in cell viability after 72 hrs by MTT assay; type: functional, cell-based; conditions: BXPC-3, 72 h; outline: as §1

Compound: O=c1c(O)c(-c2ccc(O)cc2)oc2cc(O)cc(O)c12 [KAEMPFEROL]
- Activity [1]: Active
- Activity [2]: Active
- Activity [3]: Active
- Activity [4]: Active
- Activity [5]: Active
- Activity [6]: Active
- Activity [7]: Active
- Activity [8]: Active
- Activity [9]: Active
- Activity [10]: Active
- Activity [11]: Non-toxic
- Activity [12]: Active

Compound: C=C(C)[C@@H](CC=C(C)C)C[C@@]12C[C@H](CC=C(C)C)C(C)(C)[C@@](CC=C(C)C)(C(=O)C(C(=O)c3ccc(O)c(O)c3)=C1O)C2=O
- Activity [1]: Active
- Activity [2]: Active
- Activity [3]: Active
- Activity [4]: Active
- Activity [5]: Active
- Activity [6]: Active
- Activity [7]: Active
- Activity [8]: Active
- Activity [9]: Active
- Activity [10]: Active
- Activity [11]: Non-toxic
- Activity [12]: Active

Compound: CC(=O)O[C@H]1C(=O)[C@@]2(C)[C@H]([C@H](OC(=O)c3ccccc3)[C@]3(O)C[C@H](OC(=O)[C@H](O)[C@@H](NC(=O)c4ccccc4)c4ccccc4)C(C)=C1C3(C)C)[C@]1(OC(C)=O)CO[C@@H]1C[C@@H]2O [PACLITAXEL]
- IC50 [13]: 2500 nM
- IC50 [14]: 720 nM
- IC50 [15]: 9.2 nM
- IC50 [16]: 150 nM
- IC50 [17]: 260 nM
- IC50 [18]: 1600 nM
- IC50 [19]: 90 nM

Compound: C=C(C)CC[C@@H]1C[C@]23C[C@H](CC=C(C)C)C(C)(C)[C@](CC=C(C)C)(C(=O)C(C(=O)c4ccc(O)c(O)c4)=C2OC1(C)C)C3=O [CYCLOXANTHOCHYMOL]
- Activity [1]: Active
- Activity [2]: Active
- Activity [3]: Active
- Activity [4]: Active
- Activity [5]: Active
- Activity [6]: Active
- Activity [7]: Active
- Activity [8]: Active
- Activity [9]: Active
- Activity [10]: Active
- Activity [11]: Non-toxic
- Activity [12]: Active

Compound: C=C(C)CCC(C[C@@]12C[C@H](CC=C(C)C)C(C)(C)[C@@](CC=C(C)C)(C1=O)c1oc3cc(O)c(O)cc3c(=O)c1C2=O)C(=C)C (relative stereo)
- Activity [1]: Active
- Activity [2]: Active
- Activity [3]: Active
- Activity [4]: Active
- Activity [5]: Active
- Activity [6]: Active
- Activity [7]: Active
- Activity [8]: Active
- Activity [9]: Active
- Activity [10]: Active
- Activity [11]: Non-toxic
- Activity [12]: Active

Compound: CC(C)=CC[C@H]1C[C@@]23C[C@@H](CC=C(C)C)C(C)(C)[C@@](CC=C(C)C)(C(=O)C(C(=O)c4ccc(O)c(O)c4)=C2OC1(C)C)C3=O [CAMBOGIN]
- Activity [1]: Active
- Activity [2]: Active
- Activity [3]: Active
- Activity [4]: Active
- Activity [5]: Active
- Activity [6]: Active
- Activity [7]: Active
- Activity [8]: Active
- Activity [9]: Active
- Activity [10]: Active
- Activity [11]: Non-toxic
- Activity [12]: Active

Compound: COc1c(OC)c(O)c2c(=O)c3c(CC=C(C)C)c(CC=C(C)C)c(O)c(O)c3oc2c1CC=C(C)C [NUJIANGEXANTHONE B]
- Activity [1]: Active
- Activity [2]: Active
- Activity [3]: Active
- Activity [4]: Active
- Activity [5]: Active
- Activity [6]: Active
- Activity [7]: Active
- Activity [8]: Active
- Activity [9]: Active
- Activity [10]: Active
- Activity [11]: Non-toxic
- Activity [12]: Active

Compound: CC1(C)C=Cc2c(cc(O)c3c(=O)c4ccc(O)c(O)c4oc23)O1 [ISOJACAREUBIN]
- Activity [11]: Non-toxic

Compound: COc1c(O)c(O)c2c(=O)c3c(CC=C(C)C)c(CC=C(C)C)c(O)c(O)c3oc2c1CC=C(C)C [NUJIANGEXANTHONE A]
- Activity [1]: Active
- Activity [2]: Active
- Activity [3]: Active
- Activity [4]: Active
- Activity [5]: Active
- Activity [6]: Active
- Activity [7]: Active
- Activity [8]: Active
- Activity [9]: Active
- Activity [10]: Active
- Activity [11]: Non-toxic
- Activity [12]: Active

Compound: C=C(C)CC[C@H]1C[C@@]23C[C@@H](CC=C(C)C)C(C)(C)[C@@](CC=C(C)C)(C(=O)C(C(=O)c4ccc(O)c(O)c4)=C2OC1(C)C)C3=O
- Activity [1]: Active
- Activity [2]: Active
- Activity [3]: Active
- Activity [4]: Active
- Activity [5]: Active
- Activity [6]: Active
- Activity [7]: Active
- Activity [8]: Active
- Activity [9]: Active
- Activity [10]: Active
- Activity [11]: Non-toxic
- Activity [12]: Active

Compound: C=C(C)CCC(C[C@]12C[C@@H]3[C@H](C=C(C)C)[C@](C(=O)c4ccc(O)c(O)c4)(C1=O)C(=O)[C@](CC=C(C)C)(C2=O)C3(C)C)C(=C)C (stereo partly specified)
- Activity [1]: Active
- Activity [2]: Active
- Activity [3]: Active
- Activity [4]: Active
- Activity [5]: Active
- Activity [6]: Active
- Activity [7]: Active
- Activity [8]: Active
- Activity [9]: Active
- Activity [10]: Active
- Activity [11]: Non-toxic
- Activity [12]: Active

Compound: C=C(C)CCC(C[C@@]12C[C@@H](CC=C(C)C)C(C)(C)[C@@](CC=C(C)C)(C(=O)c3c1oc1cc(O)c(O)cc1c3=O)C2=O)C(=C)C (relative stereo)
- Activity [1]: Active
- Activity [2]: Active
- Activity [3]: Active
- Activity [4]: Active
- Activity [5]: Active
- Activity [6]: Active
- Activity [7]: Active
- Activity [8]: Active
- Activity [9]: Active
- Activity [10]: Active
- Activity [11]: Non-toxic
- Activity [12]: Active

Compound: C=C(C)[C@@H]1C[C@]23C[C@H](CC=C(C)C)C(C)(C)[C@](CC=C(C)C)(C(=O)C(C(=O)c4ccc(O)c(O)c4)=C2O[C@H]1C=C(C)C)C3=O [GARCINIALIPTONE B]
- Activity [1]: Active
- Activity [2]: Active
- Activity [3]: Active
- Activity [4]: Active
- Activity [5]: Active
- Activity [6]: Active
- Activity [7]: Active
- Activity [8]: Active
- Activity [9]: Active
- Activity [10]: Active
- Activity [11]: Non-toxic
- Activity [12]: Active

Compound: C=C(C)CCC(C[C@]12C[C@H](CC=C(C)C)C(C)(C)[C@@]3(C[C@@H](C(C)(C)O)OC3=C(C(=O)c3ccc(O)c(O)c3)C1=O)C2=O)C(=C)C (relative stereo)
- Activity [1]: Active
- Activity [2]: Active
- Activity [3]: Active
- Activity [4]: Active
- Activity [5]: Active
- Activity [6]: Active
- Activity [7]: Active
- Activity [8]: Active
- Activity [9]: Active
- Activity [10]: Active
- Activity [11]: Non-toxic
- Activity [12]: Active

Compound: CC(C)=CC[C@H]1C[C@@]23C[C@H](CC=C(C)C)C(C)(C)[C@@](CC=C(C)C)(C(=O)C(C(=O)c4ccc(O)c(O)c4)=C2OC1(C)C)C3=O
- Activity [1]: Active
- Activity [2]: Active
- Activity [3]: Active
- Activity [4]: Active
- Activity [5]: Active
- Activity [6]: Active
- Activity [7]: Active
- Activity [8]: Active
- Activity [9]: Active
- Activity [10]: Active
- Activity [11]: Non-toxic
- Activity [12]: Active

Compound: COc1cc2c(=O)c3c(O)c(CC=C(C)C)c(O)c(CC=C(C)C)c3oc2c(O)c1O [XANTHONE V2A]
- Activity [1]: Active
- Activity [2]: Active
- Activity [3]: Active
- Activity [4]: Active
- Activity [5]: Active
- Activity [6]: Active
- Activity [7]: Active
- Activity [8]: Active
- Activity [9]: Active
- Activity [10]: Active
- Activity [11]: Non-toxic
- Activity [12]: Active
